Laboratory results from ChEMBL document CHEMBL1135596, “Synthesis and evaluation of indenopyrazoles as cyclin-dependent kinase inhibitors. 2. Probing the indeno ring substituent pattern” (J Med Chem, 2002).

Tests used:
[1] = target: T1, Cyclin-dependent kinase 4/cyclin D1 (Homo sapiens, UniProt P11802); assay: Compound was evaluated for 50% inhibition of Cyclin-dependent kinase 4-cyclin D1; format: protein-complex assay
Summary of the method: (§1)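 CDK4/cyclin D1 from extracts of co-expressing cells; 50 mM Tris-HCl pH 7.6, 10 mM MgCl2, 10% DMSO, 1 mM DTT, 50 µM ATP with [γ-32P]ATP, 6 µg GST-Rb (Rb aa 378-928). Started with 4 units enzyme, 15 min at room temperature, stopped with EDTA/ATP buffer. Labeled GST-Rb captured on GSH-Sepharose and counted by scintillation. IC50 from fit of v/vo versus [I] with slope term.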

[2] = target: T2, Cyclin-dependent kinase 2/cyclin E (Homo sapiens, UniProt P24941); assay: Compound was evaluated for inhibition of Cyclin-dependent kinase 2-cyclin E; format: protein-complex assay
Summary of the method: (§2)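 CDK2/his-cyclin E in 50 mM Tris-HCl pH 7.6, 10 mM MgCl2, 10% DMSO, 1 mM DTT, 50 µM ATP, 0.05 µCi [γ-32P]ATP, 6 µM GST-Rb. Incubated at room temperature, stopped with cold PBS containing 100 mM EDTA, 10 mM ATP, BSA and NP40. 32P incorporation into Rb measured; IC50 by fit of v/vo to [I] with slope factor.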

HCT-116 [3] = assay: Toxicity tested against transformed human colon cancer cell line (HCT116); format: functional, cell-based
Summary of the method: (§3)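 Sulforhodamine B growth assay. HCT116 colon carcinoma or AG1523 normal fibroblasts were seeded in McCoy's 5A with 5% FBS, at a density allowing 3-5 doublings. Incubation was 5 days (HCT116) or 6 days (AG1523) at 37 °C, 5% CO2. Cells were fixed with cold TCA, stained with 0.4% SRB, and dye was dissolved in 10 mM Tris base; OD read at 570 nm.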

AG1523 = assay: Toxicity tested against normal human fibroblast cell line (AG1523); format: functional, cell-based; summary of the method: as §3
HCT-116 [4] = assay: Effect of serum protein binding on inhibition of transformed cell line(PB HCT116) proliferation; format: functional, cell-based; conditions: Homo sapiens
Summary of the method: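 HCT116 cells were grown as in the SRB assay, with 45 mg/mL human serum albumin plus 1 mg/mL α1-acid glycoprotein added together with graded compound. Growth was read out by MTT: 1 mg/mL solution added, 4 h at 37 °C. Formazan was solubilized in 0.04 N HCl/isopropanol and absorbance read at 570 nm against a 630 nm reference.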

[5] = target: T1, Cyclin-dependent kinase 4/cyclin D1; assay: Inhibition of Cyclin-dependent kinase 4-cyclin D1; format: protein-complex assay; summary of the method: as §1
[6] = target: T2, Cyclin-dependent kinase 2/cyclin E; assay: Inhibition of Cyclin-dependent kinase 2-cyclin E; format: protein-complex assay; summary of the method: as §2

T1 sequence (P11802 whole entry, the tested form may be a part): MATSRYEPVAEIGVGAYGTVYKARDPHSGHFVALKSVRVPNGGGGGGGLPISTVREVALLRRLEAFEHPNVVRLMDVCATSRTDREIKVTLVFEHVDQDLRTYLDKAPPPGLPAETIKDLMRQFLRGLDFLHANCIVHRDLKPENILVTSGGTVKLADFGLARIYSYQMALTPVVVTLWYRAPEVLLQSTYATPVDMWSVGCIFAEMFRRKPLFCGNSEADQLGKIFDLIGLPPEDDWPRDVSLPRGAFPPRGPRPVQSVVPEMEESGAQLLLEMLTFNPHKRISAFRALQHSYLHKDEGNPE
T1 sequence (P24385 whole entry, further chain, the tested form may be a part): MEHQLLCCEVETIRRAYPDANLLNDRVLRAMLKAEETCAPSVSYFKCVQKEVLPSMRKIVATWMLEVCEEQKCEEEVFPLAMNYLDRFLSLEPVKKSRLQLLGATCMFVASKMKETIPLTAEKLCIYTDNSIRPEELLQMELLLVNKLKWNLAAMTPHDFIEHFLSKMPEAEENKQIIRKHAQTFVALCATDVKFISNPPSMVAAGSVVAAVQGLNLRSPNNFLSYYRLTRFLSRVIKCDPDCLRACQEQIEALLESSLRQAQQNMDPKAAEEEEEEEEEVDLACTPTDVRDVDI

Row | SMILES | IC50 [1] | IC50 [2] | IC50 (HCT-116 [3]) | IC50 (AG1523) | IC50 (HCT-116 [4]) | IC50 [5] | IC50 [6]
1 | COc1ccc(-c2[nH]nc3c2C(=O)c2c(N)cccc2-3)cc1 | 23000 nM | 8400 nM | – | – | – | – | –
2 | COc1ccc(-c2[nH]nc3c2C(=O)c2c(NC(=O)CN4CCCCC4)cccc2-3)cc1 | > 1000 nM | 185 nM | – | – | – | – | –
3 | COc1ccc(-c2[nH]nc3c2C(=O)c2c(NC(=O)CN4CCOCC4)cccc2-3)cc1 | 195 nM | 21 nM | – | – | – | – | –
4 | COc1ccc(-c2[nH]nc3c2C(=O)c2c(NC(=O)NN4CCCC4)cccc2-3)cc1 | 12 nM | 15 nM | – | – | – | – | –
5 | COc1ccc(-c2[nH]nc3c2C(=O)c2c(NC(=O)CN)cccc2-3)cc1 | > 1400 nM | > 720 nM | – | – | – | – | –
6 | COc1ccc(-c2[nH]nc3c2C(=O)c2c(NC(=O)NCc4ccccc4)cccc2-3)cc1 | 307 nM | 95 nM | – | – | – | – | –
7 | COc1ccc(-c2[nH]nc3c2C(=O)c2c(NC(=O)NN4CCN(C)CC4)cccc2-3)cc1 | 9 nM | 12 nM | 15 nM | 85 nM | – | – | –
8 | COc1ccc(-c2[nH]nc3c2C(=O)c2c(NC(=O)NCc4ccncc4)cccc2-3)cc1 | 1150 nM | 29 nM | 378 nM | > 24000 nM | > 58000 nM | – | –
9 | COc1ccc(-c2[nH]nc3c2C(=O)c2c(NC(=O)NN4CCOCC4)cccc2-3)cc1 | 12 nM | 18 nM | 20 nM | 950 nM | 622 nM | – | –
10 | COc1ccc(-c2[nH]nc3c2C(=O)c2cc(O)ccc2-3)cc1 | 21500 nM | – | – | – | – | – | –
11 | COc1ccc(-c2[nH]nc3c2C(=O)c2c(NC(=O)CN4CCC(CO)CC4)cccc2-3)cc1 | 82 nM | 11 nM | – | – | – | – | –
12 | COc1ccc(-c2c3c(nn2C)-c2ccccc2C3=O)cc1 | > 340000 nM | > 340000 nM | – | – | – | – | –
13 | COc1ccc(-c2[nH]nc3c2C(=O)c2c(NC(=O)CN4CCN(C)CC4)cccc2-3)cc1 | 125 nM | 12 nM | – | – | – | – | –
14 | COc1ccc(-c2[nH]nc3c2C(=O)c2c(NC(=O)N(C)Cc4ccccc4)cccc2-3)cc1 | > 2300 nM | > 2300 nM | – | – | – | – | –
15 | COc1ccc(-c2[nH]nc3c2C(=O)c2ccncc2-3)cc1 | 34500 nM | 4700 nM | – | – | – | – | –
16 | COc1ccc(-c2[nH]nc3c2C(=O)c2c(NC(=O)CN(C)C)cccc2-3)cc1 | 900 nM | 44 nM | – | – | – | – | –
17 | COc1ccc(-c2[nH]nc3c2C(=O)c2c(NC(=O)CN4CCN(C(=N)N)CC4)cccc2-3)cc1 | 26 nM | 7 nM | > 900 nM | – | – | – | –
18 | COc1ccc(-c2[nH]nc3c2C(=O)c2c(O)cccc2-3)cc1 | 20000 nM | 5200 nM | – | – | – | – | –

Row | SMILES | IC50 [1] | IC50 [2] | IC50 (HCT-116 [3]) | IC50 (AG1523) | IC50 (HCT-116 [4]) | IC50 [5] | IC50 [6]
19 | COc1ccc(-c2c3c(nn2-c2ccccc2)-c2ccccc2C3=O)cc1 | > 200000 nM | > 280000 nM | – | – | – | – | –
20 | COc1ccc(-c2[nH]nc3c2C(=O)c2cccnc2-3)cc1 | > 361000 nM | – | – | – | – | – | –
21 | CCNCC(=O)Nc1cccc2c1C(=O)c1c-2n[nH]c1-c1ccc(OC)cc1 | 917 nM | 130 nM | – | – | – | – | –
22 | CCN(CC)C(=O)Nc1cccc2c1C(=O)c1c(-c3ccc(OC)cc3)n[nH]c1-2 | > 1300 nM | > 1300 nM | – | – | – | – | –
23 | COc1ccc(-c2[nH]nc3c2C(=O)c2c(NC(N)=O)cccc2-3)cc1 | 66 nM | 7 nM | 57 nM | 413 nM | 3200 nM | – | –
24 | COc1ccc(CNC(=O)Nc2cccc3c2C(=O)c2c(-c4ccc(OC)cc4)n[nH]c2-3)cc1 | > 1100 nM | 180 nM | – | – | – | – | –
25 | COc1ccc(-c2[nH]nc3c2C(=O)c2c(NC(=O)CN4CCNCC4)cccc2-3)cc1 | 113 nM | 33 nM | – | – | – | – | –
26 | COc1ccc(-c2[nH]nc3c2C(=O)c2c(NC(=O)CN4CCC(CN)CC4)cccc2-3)cc1 | 20 nM | 12 nM | 70 nM | 600 nM | – | – | –
27 | COc1ccc(-c2[nH]nc3c2C(=O)c2c(NC(=O)NN(C)C)cccc2-3)cc1 | – | – | 28 nM | 385 nM | 1240 nM | 21 nM | 5 nM
28 | COc1ccc(-c2[nH]nc3c2C(=O)c2c(NC(=O)Nc4ccccc4)cccc2-3)cc1 | 877 nM | 32 nM | – | – | – | – | –
29 | COc1ccc(-c2[nH]nc3c2C(=O)c2c(NC(=O)CN4CCSCC4)cccc2-3)cc1 | > 500 nM | 54 nM | – | – | – | – | –
30 | COc1ccc(-c2[nH]nc3c2C(=O)c2cc(Cl)c(Cl)cc2-3)cc1 | 55500 nM | – | – | – | – | – | –
31 | CCCCNC(=O)Nc1cccc2c1C(=O)c1c(-c3ccc(OC)cc3)n[nH]c1-2 | 780 nM | 84 nM | – | – | – | – | –
32 | COc1ccc(-c2[nH]nc3c2C(=O)c2c(NC(=O)CN4CCN(C(N)=O)CC4)cccc2-3)cc1 | 64 nM | 8 nM | 47 nM | > 400 nM | > 5200 nM | – | –
33 | COc1ccc(-c2[nH]nc3c2C(=O)c2c(NC(=O)CN4CCC(C(N)=O)CC4)cccc2-3)cc1 | 76 nM | 8 nM | – | 400 nM | – | – | –
34 | COc1ccc(-c2[nH]nc3c2C(=O)c2c(NC(=O)NN4CCCCC4)cccc2-3)cc1 | 12 nM | 22 nM | – | – | – | – | –
35 | COc1ccc(-c2[nH]nc3c2C(=O)c2cc(N)ccc2-3)cc1 | 108000 nM | 210000 nM | – | – | – | – | –
